This passage reports MIC results from ChEMBL document CHEMBL1132401, “Glycosylation of fluoroquinolones through direct and oxygenated polymethylene linkages as a sugar-mediated active transport system for antimicrobials” (1999).

The test system of assay [1] is Enterococcus faecalis. Nature of the assay: Minimum concentration required to prevent the growth of nonresistant stock strain Enterococcus faecalis 51299 from American Type Culture Collection (ATCC). The assay is classed as functional. The method in brief: (§1)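 Agar dilution susceptibility testing per NCCLS guidelines against resistant clinical isolates, with nonresistant ATCC stock strains run as controls. Plates were read at 19–24 h of incubation. MIC reported in µg/mL.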

The test system of assay [2] is Klebsiella oxytoca. Put plainly: Minimum concentration required to prevent the growth of cipro resistant (Cipro-R) Klebsiella oxytoca strain A3530.
Assay [3] has as its system Staphylococcus epidermidis. Nature of the assay: Minimum concentration required to prevent the growth of multiply resistant Staphylococcus epidermidis (MRSE) and cipro resistant (Cipro-R) coag.-neg. Staph. A0248. In kind it is functional. The method in brief:
as §1

Assay [4] relates to Enterococcus faecalis. Put plainly: Minimum concentration required to prevent the growth of vancomycin resistant (VanA) Enterococcus faecalis strain A0402. In kind it is functional. The method in brief:
as §1

Assay [5] concerns Staphylococcus epidermidis. Put plainly: Minimum concentration required to prevent the growth of multiply resistant Staphylococcus epidermidis (MRSE) coag.-neg. Staph. A0245. In kind it is functional. The method in brief:
as §1

Assay [6] has as its system Pseudomonas aeruginosa. Put plainly: Minimum concentration required to prevent the growth of Pseudomonas aeruginosa strain 28215. In kind it is functional. The method in brief: (§2)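 Agar dilution susceptibility testing per NCCLS guidelines, covering clinical isolates (including resistant phenotypes) and nonresistant ATCC stock strains as controls. Plates read after 19–24 h of incubation. MIC reported in μg/mL.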

Assay [7] has as its system Enterococcus faecium. Put plainly: Minimum concentration required to prevent the growth of nonresistant stock strain Enterococcus faecium 19434 from American Type Culture Collection (ATCC). In kind it is functional. Summed up: as §2
For assay [8], the system named is Escherichia coli. Nature of the assay: Minimum concentration required to prevent the growth of cipro resistant (Cipro-R) Escherichia coli strain A3228. The assay is classed as functional. The method in brief:
as §2

Assay [9] deals with Staphylococcus aureus. Nature of the assay: Minimum concentration required to prevent the growth of multiply resistant (MRSA) and cipro resistant (Cipro-R) Staphylococcus aureus strain A2800. In kind it is functional. Summed up: as §1
Assay [10] relates to Staphylococcus aureus. Put plainly: Minimum concentration required to prevent the growth of multiply resistant (MRSA) Staphylococcus aureus strain A0170. The assay is classed as functional. Summed up: as §1
The subject of assay [11] is Staphylococcus aureus. Nature of the assay: Minimum concentration required to prevent the growth of multiply resistant (MRSA) Staphylococcus aureus strain A0171. In kind it is functional. Summed up:
as §1

The subject of assay [12] is Enterococcus faecalis. Nature of the assay: Minimum concentration required to prevent the growth of vancomycin resistant (VanA) Enterococcus faecalis strain A0401. The assay is classed as functional. Summed up: as §1
The subject of assay [13] is Staphylococcus aureus. Put plainly: Minimum concentration required to prevent the growth of multiply resistant (MRSA) and cipro resistant (Cipro-R) Staphylococcus aureus strain A2043. In kind it is functional. Summed up:
as §1

Assay [14] relates to Pseudomonas aeruginosa. Nature of the assay: Minimum concentration required to prevent the growth of Pseudomonas aeruginosa strain 28245. In kind it is functional. The method in brief: as §2
Assay [15] concerns Enterococcus faecalis. Put plainly: Minimum concentration required to prevent the growth of vancomycin resistant (VanB) Enterococcus faecalis strain A1081. The assay is classed as functional. Summed up: as §1
The test system of assay [16] is Staphylococcus aureus. Nature of the assay: Minimum concentration required to prevent the growth of nonresistant stock strain Staphylococcus aureus 29213 from American Type Culture Collection (ATCC).
Assay [17] has as its system Enterococcus faecalis. Nature of the assay: Minimum concentration required to prevent the growth of high level gentamicin and beta- lactamase resistant (HLGR, BLA+) Enterococcus faecalis strain A0089. In kind it is functional. The method in brief: as §1
For assay [18], the system named is Escherichia coli. Nature of the assay: Minimum concentration required to prevent the growth of cipro resistant (Cipro-R) Escherichia coli strain AA. The assay is classed as functional. Summed up: as §2
In assay [19] the test system is Escherichia coli. Put plainly: Minimum concentration required to prevent the growth of cipro resistant (Cipro-R) Escherichia coli strain A3529. The assay is classed as functional. Summed up: as §2
Assay [20] relates to Escherichia coli. Put plainly: Minimum concentration required to prevent the growth of nonresistant stock Escherichia coli strain 25922 from American Type Culture Collection (ATCC). The assay is classed as functional. Particulars: ATCC25922. The method in brief:
as §2

The subject of assay [21] is Listeria monocytogenes. Put plainly: Minimum concentration required to prevent the growth of Listeria monocytogenes strain A0182. The assay is classed as functional. Summed up:
as §2

Assay [22] deals with Listeria monocytogenes. Put plainly: Minimum concentration required to prevent the growth of Listeria monocytogenes strain A0183. The assay is classed as functional. Summed up: as §2
Assay [23] relates to Staphylococcus epidermidis. Put plainly: Minimum concentration required to prevent the growth of multiply resistant Staphylococcus epidermidis (MRSE) coag.-neg. Staph. A0244. The assay is classed as functional. Summed up: as §1
A further assay has as its system Klebsiella pneumoniae. Nature of the assay: Minimum concentration required to prevent the growth of cipro resistant (Cipro-I) Klebsiella pneumoniae strain AM. In kind it is functional. The method in brief: as §1
In assay [24] the test system is Staphylococcus epidermidis. Nature of the assay: Minimum concentration required to prevent the growth of multiply resistant Staphylococcus epidermidis (MRSE) and cipro resistant (Cipro-R) coag.-neg. Staph. A0247. In kind it is functional. The method in brief:
as §1

The subject of assay [25] is Enterococcus faecalis. Put plainly: Minimum concentration required to prevent the growth of nonresistant stock strain Enterococcus faecalis 29212 from American Type Culture Collection (ATCC). The assay is classed as functional. Summed up:
as §1

The test system of assay [26] is Enterococcus faecalis. Nature of the assay: Minimum concentration required to prevent the growth of high level gentamicin and beta- lactamase resistant (HLGR, BLA+) Enterococcus faecalis strain A0090. In kind it is functional. The method in brief:
as §1

Assay [27] has as its system Enterococcus faecalis. Nature of the assay: Minimum concentration required to prevent the growth of vancomycin resistant (VanB) Enterococcus faecalis strain A1079. The assay is classed as functional. The method in brief:
as §1

The subject of assay [28] is Enterococcus faecium. Nature of the assay: Minimum concentration required to prevent the growth of vancomycin resistant (VanB) Enterococcus faecium strain A0803. In kind it is functional. The method in brief:
as §1

Assay [29] has as its system Klebsiella oxytoca. Put plainly: Minimum concentration required to prevent the growth of cipro resistant (Cipro-I) Klebsiella oxytoca strain A3530. In kind it is functional. The method in brief: as §1
In assay [30] the test system is Enterococcus faecium. Nature of the assay: Minimum concentration required to prevent the growth of vancomycin resistant (VanA) Enterococcus faecium strain A1745. The assay is classed as functional. The method in brief: as §1
For assay [31], the system named is Enterococcus faecium. Put plainly: Minimum concentration required to prevent the growth of vancomycin resistant (VanB) Enterococcus faecium strain A1087. In kind it is functional. The method in brief:
as §1

[32] abbreviates: Enterococcus faecalis, read-out: MIC.

In brackets after ≈: the same amount, converted by molar mass.

By MIC is commonly meant the least concentration at which growth counts as inhibited. For `O=C(O)c1cn(C2CC2)c2cc(N3CCN(CCO[C@@H]4O[C@@H](CO)[C@H](O)[C@H](O)[C@@H]4O)CC3)c(F)cc2c1=O`, the MIC was 32 µg/mL (≈ 59.5 µM) in the assay with Enterococcus faecalis [1] (setting [32]); greater than 32 µg/mL against Klebsiella oxytoca [2]; greater than 32 µg/mL in assay [3]; 32 µg/mL (≈ 59.5 µM) with Enterococcus faecalis [4] (setting [32]); 16 µg/mL (≈ 29.8 µM) in assay [5]; 16 µg/mL (≈ 29.8 µM) against Pseudomonas aeruginosa [6]. The minimum inhibitory concentration (MIC) in the assay with Enterococcus faecium [7] (Enterococcus faecium, read-out: MIC) was greater than 32 µg/mL; with Escherichia coli [8], greater than 32 µg/mL; against Staphylococcus aureus [9] it was greater than 32 µg/mL; in the assay on Staphylococcus aureus [10], 8 µg/mL (≈ 14.9 µM); against Staphylococcus aureus [11], 8 µg/mL (≈ 14.9 µM); with Enterococcus faecalis [12] (setting [32]) it was greater than 32 µg/mL. Moreover, the MIC was greater than 32 µg/mL in the assay on Staphylococcus aureus [13]; greater than 32 µg/mL with Pseudomonas aeruginosa [14]; 16 µg/mL (≈ 29.8 µM) in the assay on Enterococcus faecalis [15] (setting [32]); 8 µg/mL (≈ 14.9 µM) with Staphylococcus aureus [16]; greater than 32 µg/mL in the assay with Enterococcus faecalis [17] (setting [32]); greater than 32 µg/mL against Escherichia coli [18]. The minimal inhibitory concentration (MIC) with Escherichia coli [19] is greater than 32 µg/mL; in the assay with Escherichia coli [20], 1 µg/mL (≈ 1.86 µM); with Listeria monocytogenes [21], greater than 32 µg/mL; in the assay on Listeria monocytogenes [22], greater than 32 µg/mL; in assay [23] it was 32 µg/mL (≈ 59.5 µM); with Klebsiella pneumoniae, greater than 32 µg/mL. For the same compound, the minimum inhibitory concentration (MIC) in [24] was greater than 32 µg/mL; in the assay with Enterococcus faecalis [25] it was 32 µg/mL (≈ 59.5 µM); in the assay on Enterococcus faecalis [26], 32 µg/mL (≈ 59.5 µM); against Enterococcus faecalis [27], 32 µg/mL (≈ 59.5 µM).

For `O=C(O)c1cn(C2CC2)c2cc(N3CCN(C4OC(CO)C(O)C(O)C4O)CC3)c(F)cc2c1=O` (stereo in doubt; form 2), the MIC worked out at 1 µg/mL (≈ 2.03 µM) in the assay on Enterococcus faecalis [1]; 1 µg/mL (≈ 2.03 µM) with Enterococcus faecalis [4]; 0.5 µg/mL (≈ 1.01 µM) in [5]; 0.5 µg/mL (≈ 1.01 µM) against Pseudomonas aeruginosa [6]; 8 µg/mL (≈ 16.2 µM) against Enterococcus faecium [7]; 0.5 µg/mL (≈ 1.01 µM) in the assay on Staphylococcus aureus [10]. For the same compound, the MIC was 0.5 µg/mL (≈ 1.01 µM) in the assay on Staphylococcus aureus [11]; 2 µg/mL (≈ 4.05 µM) in the assay on Enterococcus faecalis [12]; 4 µg/mL (≈ 8.11 µM) in the assay with Pseudomonas aeruginosa [14]; 0.5 µg/mL (≈ 1.01 µM) in the assay on Enterococcus faecalis [15]; 1 µg/mL (≈ 2.03 µM) against Enterococcus faecalis [17]; 8 µg/mL (≈ 16.2 µM) against Escherichia coli [18]. Moreover, the MIC came out at 32 µg/mL (≈ 64.8 µM) against Escherichia coli [19]; 2 µg/mL (≈ 4.05 µM) in the assay with Listeria monocytogenes [21]; 2 µg/mL (≈ 4.05 µM) with Listeria monocytogenes [22]; 2 µg/mL (≈ 4.05 µM) against Enterococcus faecium [28]; 8 µg/mL (≈ 16.2 µM) against Klebsiella oxytoca [29]; 1 µg/mL (≈ 2.03 µM) in assay [23]. The results for the MIC in the assay with Enterococcus faecium [30] and with Klebsiella pneumoniae were greater than 32 µg/mL and 2 µg/mL (≈ 4.05 µM), respectively.

For the compound `O=C(O)c1cn(C2CC2)c2cc(N3CCN(C4OC(CO)C(O)C(O)C4O)CC3)c(F)cc2c1=O` (stereo in doubt; form 3), the MIC in assay [3] is greater than 32 µg/mL; in [5], 0.5 µg/mL (≈ 1.01 µM); against Enterococcus faecium [31], 4 µg/mL (≈ 8.11 µM); with Pseudomonas aeruginosa [6] it was 0.5 µg/mL (≈ 1.01 µM); against Enterococcus faecium [7] it was 8 µg/mL (≈ 16.2 µM); against Escherichia coli [8], greater than 32 µg/mL. In addition, the MIC was greater than 32 µg/mL against Staphylococcus aureus [9]; 0.5 µg/mL (≈ 1.01 µM) in the assay on Staphylococcus aureus [10]; 0.5 µg/mL (≈ 1.01 µM) in the assay on Staphylococcus aureus [11]; greater than 32 µg/mL with Staphylococcus aureus [13]; 4 µg/mL (≈ 8.11 µM) in the assay with Pseudomonas aeruginosa [14]; 1 µg/mL (≈ 2.03 µM) in the assay on Enterococcus faecalis [15]. For the same compound, the MIC in the assay with Escherichia coli [18] is 8 µg/mL (≈ 16.2 µM); against Escherichia coli [19], 32 µg/mL (≈ 64.8 µM); against Escherichia coli [20], less than 0.03 µg/mL; in the assay on Listeria monocytogenes [21], 2 µg/mL (≈ 4.05 µM); in the assay on Listeria monocytogenes [22], 2 µg/mL (≈ 4.05 µM); against Enterococcus faecium [28], 4 µg/mL (≈ 8.11 µM). Also, the MIC with Klebsiella oxytoca [29] is 8 µg/mL (≈ 16.2 µM); in [23] it was 1 µg/mL (≈ 2.03 µM); against Enterococcus faecium [30], greater than 32 µg/mL; in the assay on Klebsiella pneumoniae it was 4 µg/mL (≈ 8.11 µM); in [24], greater than 32 µg/mL.
